Bioassay records deposited in PubChem by several laboratories.
Hsp70 activator: switches on Hsp70 transcription; AID 1203; actives 0.04% (n = 200,000); activation, % at 10 µM; HeLa Hsp70 promoter luciferase reporter, luminescence; scaled: vehicle 0, proteasome-inhibitor control 100%;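 active = activation above the mean across all tested compounds plus 3 SD, cutoff set per campaign, cut at about 5.5% in these data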;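 also: 100% = MG132 at 30 µM as the positive control and 0% = DMSO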
S1P3 antag: S1P3 (human) receptor antagonism; AID 485; CHO S1P3 NFAT-BLA reporter, FRET fluorescence, antagonist mode; actives 0.27% (n = 170,000); Q99500; inhibition, % at 4.98 µM;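 active = inhibition above the plate cutoff, the mean inhibition of test wells on that plate plus 3 SD, cut at about 28% in these data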;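 also: cells challenged with S1P at its EC80 of 0.8 µM; blue over green emission ratio from cleaved BLA substrate after 4 h stimulation; 0% = S1P-stimulated wells and 100% = unstimulated DMSO-only wells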
Target sequence (Q99500 whole entry, looked up): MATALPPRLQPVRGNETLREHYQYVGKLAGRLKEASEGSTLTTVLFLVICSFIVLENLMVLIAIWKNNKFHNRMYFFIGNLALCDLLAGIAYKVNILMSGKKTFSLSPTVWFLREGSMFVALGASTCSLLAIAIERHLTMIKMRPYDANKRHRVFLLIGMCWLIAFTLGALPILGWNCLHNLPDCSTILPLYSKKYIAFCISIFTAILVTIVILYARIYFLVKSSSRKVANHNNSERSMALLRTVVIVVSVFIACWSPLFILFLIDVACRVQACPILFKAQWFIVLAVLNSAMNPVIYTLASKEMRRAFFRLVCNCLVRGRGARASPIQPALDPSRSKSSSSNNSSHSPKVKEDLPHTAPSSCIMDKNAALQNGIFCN
Mdm2 ligase inh: inhibitors of human Mdm2 E3 ubiquitin ligase. AID 1230. Q00987. cell-based MDM2 ubiquitination luciferase reporter, 2 h; 0 = plate control, 100 = twice control, blank-subtracted. actives 0.11% (n = 210,000). signal enhancement, % at 5 µM;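 active = signal enhancement of 30% or more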;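 also: luminescence tracks abundance of the self-degrading MDM2-luciferase fusion protein; higher signal means inhibition of MDM2 E3 ligase activity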
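Timing – 2 h compound exposure at 37 °C · Assay system – mammalian cells stably expressing self-ubiquitinating, self-degrading MDM2 E3–luciferase fusion · Amount – 2000 cells seeded into each well · Measure – % luminescence enhancement versus blank-corrected plate control mean · Measured by – SteadyLite luminescence, 15 min reagent step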
CHOP inh: CHOP inhibition in unfolded protein response | inhibition, % at 10 µM | actives 3.8% (n = 220,000) | CHO-K1 CHOP-promoter luciferase, tunicamycin-induced, 15-18 h | AID 2732;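 active = compounds that reduced the stress-induced luciferase reporter signal by more than about 70% of percent inhibition, limit read from the data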;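 also: 0% = tunicamycin plus vehicle and 100% = wells without tunicamycin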
CHOP inh conf: confirmation of CHOP induction inhibitors; AID 504437; CHO-CHOP promoter luciferase reporter, tunicamycin-induced, luminescence; inhibition, % at 10 µM; shares compounds with CHOP inh; actives 45% (n = 2,100);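 active = mean of three repeat readings of reporter signal inhibition above a set limit, cut at about 70% in these data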;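 also: 0% = tunicamycin plus vehicle and 100% = wells lacking tunicamycin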
Starred values were filed as active, the others as inactive; nt = no result given. Most compounds without a hit are left out; they make up all but 4% or so of the library.

SMILES	Hsp70 activator	S1P3 antag	Mdm2 ligase inh	CHOP inh	CHOP inh conf
Cc1cccc(C(C)Nc2ccc([N+](=O)[O-])cn2)c1 (configuration not stated)	0	nt	-49	2	nt
FC(F)(F)c1cccc(NCc2n[nH]c(=S)n2C2CCCCC2)c1	0	-15	7	-18	nt
O=C(Nc1cccc(Cl)c1)Nc1csc([N+](=O)[O-])c1	nt	-11	-13	55	nt
CCOC(=O)c1nnc(-c2ccccc2)nc1Sc1ccccc1Cl	0	nt	-8	53	nt
CCOC(=O)C1(CCc2ccccc2)CCN(C(=O)Cc2nonc2C)CC1	0	-2	-32	103*	-38
CCCCc1ccc(NC(=S)NCc2cccc(OC)c2)cc1	0	-10	-3	102*	19
O=C(Nc1ccc(Cl)cc1)N1CCC(c2nc(-c3ccc(F)cc3)no2)CC1	0	3	-3	104*	4
CN=c1scc(-c2ccccc2F)n1/N=C/c1ccc(O)c(O)c1O	0	-7	-54	7	nt
Cc1cc(C)n(-c2nc3ccccc3nc2N2CCCCCC2)n1	0	26	12	96*	36
O=S(=O)(Nc1ccc(-c2csc(-c3ccccc3)n2)cc1)c1ccccc1	0	-3	4	100*	24
Cc1ccc(NC(=O)C2CC(=O)N/C(=N/N=C/c3ccco3)S2)cc1C (configuration not stated)	0	3	-16	25	nt
Cc1ccc(C(=O)NNC(=S)NC(=O)c2ccc(Cl)cc2Cl)cc1	0	nt	-12	98*	8
Cn1c(Cn2c(=O)sc3ccccc32)nnc1SCC(=O)Nc1ccc(F)cc1	0	11	-7	7	nt
COc1ccc(CNn2c(C)nc3ccccc3c2=O)cc1	0	7	-12	17	nt
CCC(NC(=O)Nc1nnc(C(F)(F)F)s1)(C(F)(F)F)C(F)(F)F	0	nt	-12	103*	115*
Fc1c(F)c(C(F)(F)F)c(F)c(F)c1N/N=C\c1cccs1	0	nt	-17	101*	89*
Clc1ccc(-c2csc(N/N=C/c3cccnc3)n2)c(Cl)c1	0	0	nt	98*	87*
Cc1nn(-c2ccccc2)c(C)c1/C=N/n1c(-c2ccc(Cl)cc2)n[nH]c1=S	0	-5	-1	103*	48
CC(=O)Nc1ccccc1/C=C/c1ccc2c(C)cc(C)c(O)c2n1	0	-6	-7	97*	24
Fc1ccc(/C=N/n2c(-c3cccs3)n[nH]c2=S)cc1	0	nt	6	16	nt
O=C(O)CC(CNS(=O)(=O)c1cccc2nsnc12)c1ccccc1 (configuration not stated)	0	-17	-17	-20	nt
S=c1[nH]nc(COc2ccccc2)n1/N=C/C(Cl)=C/c1ccccc1	0	nt	-6	103*	-3
Cc1ccc(-n2nc(C)c3c2OC(N)=C(C#N)C3c2ccccc2F)cc1 (configuration not stated)	0	10	-9	96*	5
O=C(Cn1c(COc2ccccc2)nc2ccccc21)Nc1cc(Cl)cc(Cl)c1	0	-116	nt	109*	32
CCc1ccc(OCC(=O)NC(NC(=S)Nc2ccc(C)cc2C)C(Cl)(Cl)Cl)cc1 (configuration not stated)	0	nt	3	108*	113*
SMILES	Hsp70 activator	S1P3 antag	Mdm2 ligase inh	CHOP inh	CHOP inh conf
CCOC(=O)c1c(C)[nH]c(C(=O)COC(=O)c2[nH]c(C)c(C(C)=O)c2C)c1C	0	nt	-9	97*	83*
O=C(NCC1CCCO1)c1ccc(OC2CCN(C(=O)C3CC3)CC2)cc1 (configuration not stated)	0	-10	-10	0	nt
CC1=CC(C)(C)N2C(=O)C3(SCC(=O)N3c3ccc(F)cc3)c3cc(C)cc1c32 (configuration not stated)	0	nt	-13	108*	112*
Cc1ccn2cc(CCNC(=O)CC3CCCCC3)nc2c1	0	7	-14	8	nt
O=c1[nH]sc2ccccc12	0	5	-7	97*	-63
CC1(C)CC(C(CCN(Cc2ccccc2)C(=O)c2ccco2)c2ccc(F)cc2)CCO1 (configuration not stated)	0	-8	-2	101*	79*
Oc1[nH]c2ccc(Br)cc2c1N=NC(=S)N1CCOCC1	nt	-3	14	-51	nt
CC(C)Cn1c(N)c(C=O)c(=O)[nH]c1=O	0	0	0	4	nt
COc1ccc2c3c(cccc13)C(=O)N(O)C2=O	0	6	-8	102*	108*
CCOC(=O)c1ccc(NC(=O)Cn2nnc(-c3ccccc3)n2)cc1	0	-17	-14	61	nt
CSc1nc2c(cnn2-c2ccc(C)c(C)c2)c(=O)[nH]1	0	-19	-9	100*	111*
O=C1c2ccccc2C(=O)N1CCc1csc(-c2cccc(Cl)c2)n1	0	nt	-12	11	nt
[O-]/C(=C(\C(=S)Nc1cccc2ccccc12)[n+]1ccccc1)c1ccc2c(c1)OCCO2	0	nt	-12	26	nt
O=C(O)C(Cc1c[nH]c2ccccc12)NS(=O)(=O)c1cccc2nsnc12 (configuration not stated)	0	-5	-3	27	nt
COc1cc(OC)cc(C(=O)N[C@H](C(=O)OCC(=O)NC(=O)c2cccn2C)C(C)C)c1	0	4	-4	21	nt
CC(=O)c1cccc(NS(=O)(=O)c2ccc(N/C=C\C(=O)c3ccc(C)cc3)cc2)c1	0	nt	-12	56	nt
O=c1[nH]c2cc3c(cc2cc1C(c1nnnn1Cc1ccccc1)N1CCCCCC1)OCCO3 (configuration not stated)	-1	nt	-6	101*	29
COc1ccc(/C=C2/SC(=S)N(CCCC(=O)Nc3ccc(O)cc3)C2=O)cc1	nt	-1	-1	99*	118*
COc1ccc(/C=N/N(C(C)=O)c2nc(-c3ccc(C)cc3)cs2)cc1	0	nt	-11	54	nt
CCCCCc1c(C)nc(NCc2ccccc2)[nH]c1=O	0	20	4	109*	134*
CCCCCc1nnc(NC(=O)OCCC)s1	0	-33	-25	15	nt
C(=N\Nc1nc(N2CCCCC2)nc(N2CCCCC2)n1)/c1c[nH]c2ccccc12	0	17	-6	101*	42
COc1ccc(/C=C/C(=O)NC(=S)NNC(=O)c2cccnc2)cc1	0	2	5	98*	77*
Cc1ccc(-c2nc(NCc3ccco3)n(C(=O)c3ccco3)n2)cc1	0	9	-15	-24	nt
COc1ccc(/C=N\NC(=O)CC(=O)Nc2cccc(Cl)c2)cc1OC	0	3	0	15	nt
O=C(c1ccco1)N(CCC(c1ccccc1)c1ccco1)Cc1ccc(F)cc1 (configuration not stated)	0	nt	-15	108*	58
